In experiment [1] the target is T1, Aldo-keto reductase family 1 member C3 (Homo sapiens, UniProt P42330). The experiment in a line: Inhibition of human recombinant AKR1C3 expressed in Escherichia coli JM109 cells using S-tetralol as substrate at 100 uM by fluorometry.
Experiment [2] deals with T2, Aldo-keto reductase family 1 member C1 (Homo sapiens, UniProt Q04828). Put plainly: Inhibition of AKR1C1-mediated progesterone reduction in human A549 cells at 0.2 to 5 uM incubated for 2 hrs prior to substrate addition measured after 6 hrs by LC/MS analysis. In kind it is cell-based. A digest of the protocol:
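A549 cells were grown in DMEM with 10% FBS at 37 °C under 5% CO2. They were pretreated 2 h with inhibitor in serum-free medium, then given 30 μM progesterone for 6 h. Medium steroids were extracted twice with ethyl acetate. Progesterone and 20α-hydroxyprogesterone were quantified by LC/MS (chiral column, total-ion monitoring). Percent inhibition of reduction is the mean of two independent experiments.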

Experiment [3] has as its target T1, Aldo-keto reductase family 1 member C3. Put plainly: Competitive inhibition of human recombinant AKR1C3 expressed in Escherichia coli JM109 cells using S-tetralol as substrate by fluorometry. In short, it runs like this:
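Recombinant enzymes (wild-type or mutant) were expressed in E. coli JM109 and purified to homogeneity. Activity was NADP+-linked S-tetralol oxidation at 25 °C in 0.1 M potassium phosphate, pH 7.4, with saturating 0.25 mM NADP+ and five S-tetralol levels (0.33−2 mM). NADPH fluorescence was read at ex 340/em 455 nm. Ki is the mean ± SD of at least three determinations.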

Experiment [4] has the same target. The experiment in a line: Noncompetitive inhibition of human recombinant AKR1C3 expressed in Escherichia coli JM109 cells using S-tetralol as substrate by fluorometry in presence of NADP+.
Experiment [5] has the same target. The experiment in a line: Inhibition of human recombinant AKR1C3 expressed in Escherichia coli JM109 cells using S-tetralol as substrate by fluorometry.
Experiment [6] deals with PC-3. Put plainly: Growth inhibition of human PC3 cells at 50 uM after 72 hrs by MTT assay relative to untreated control. Format: functional. The settings on record: PC-3, 72 h, read-out: GI. A general note: Formazan colour is commonly taken as a measure of viable cells.
Experiment [7] deals with PC-3. Put plainly: Growth inhibition of human PC3 cells overexpressing AKR1C3 at 50 uM after 72 hrs by MTT assay relative to untreated control. Format: functional. As to conditions: PC-3, 72 h, read-out: GI.
The target of experiment [8] is Aldo-keto reductase family 1 member C4 (Homo sapiens, UniProt P17516). The experiment in a line: Inhibition of human recombinant GST-tagged AKR1C4 expressed in Escherichia coli using S-tetralol as substrate by fluorometry. In short, it runs like this: (§1)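 Purified recombinant enzyme was assayed at 25 °C in 0.1 M potassium phosphate, pH 7.4, with 0.25 mM NADP+ and S-tetralol (0.1 mM for AKR1C1, 1 mM for AKR1C4). The rate of NADPH fluorescence increase was read at ex 340/em 455 nm. IC50 is the mean ± SD of at least three determinations.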

Experiment [9] has as its target Aldo-keto reductase family 1 member C2 (Homo sapiens, UniProt P52895). Put plainly: Inhibition of human recombinant AKR1C2 expressed in Escherichia coli using S-tetralol as substrate by fluorometry.
Experiment [10] addresses T2, Aldo-keto reductase family 1 member C1. Put plainly: Inhibition of human recombinant GST-tagged AKR1C1 expressed in Escherichia coli using S-tetralol as substrate by fluorometry. A digest of the protocol: as §1
Experiment [11] concerns the target T1, Aldo-keto reductase family 1 member C3. Put plainly: Inhibition of human AKR1C3 using S-(+)-1,2,3,4-tetrahydro-1-naphthol as substrate. In short, it runs like this: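 Recombinant human AKR1C3, purified to homogeneity. NADP+-linked S-tetralol oxidation at 25 °C in 0.1 M potassium phosphate pH 7.4 with 0.25 mM NADP+ and 1 mM S-tetralol. Rate followed by NADPH fluorescence (excitation 340 nm, emission 455 nm). IC50 given as mean ± SD of at least three determinations.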

SMILES strings stand for the structures. Activity calls are given as the source filed them. The rule behind the calls is not given here.

T1 sequence (P42330 whole entry): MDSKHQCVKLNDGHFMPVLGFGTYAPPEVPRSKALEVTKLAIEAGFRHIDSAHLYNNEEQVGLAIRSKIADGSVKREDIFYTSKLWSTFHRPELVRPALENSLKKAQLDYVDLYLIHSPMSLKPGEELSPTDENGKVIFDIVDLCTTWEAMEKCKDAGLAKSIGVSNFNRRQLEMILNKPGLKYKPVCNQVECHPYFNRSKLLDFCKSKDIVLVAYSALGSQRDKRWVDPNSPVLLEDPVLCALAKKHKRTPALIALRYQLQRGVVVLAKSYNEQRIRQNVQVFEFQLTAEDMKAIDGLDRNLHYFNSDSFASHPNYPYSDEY
T2 sequence (Q04828 whole entry): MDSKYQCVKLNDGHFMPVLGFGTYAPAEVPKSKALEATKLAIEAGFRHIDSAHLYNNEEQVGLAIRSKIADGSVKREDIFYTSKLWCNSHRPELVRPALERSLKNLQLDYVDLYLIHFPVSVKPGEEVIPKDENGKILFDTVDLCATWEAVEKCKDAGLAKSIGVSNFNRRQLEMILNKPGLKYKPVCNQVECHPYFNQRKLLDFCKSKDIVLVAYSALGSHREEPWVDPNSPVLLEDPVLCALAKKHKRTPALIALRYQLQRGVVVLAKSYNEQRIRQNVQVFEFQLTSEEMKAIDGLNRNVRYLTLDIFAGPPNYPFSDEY
Aldo-keto reductase family 1 member C4, sequence (P17516 whole entry): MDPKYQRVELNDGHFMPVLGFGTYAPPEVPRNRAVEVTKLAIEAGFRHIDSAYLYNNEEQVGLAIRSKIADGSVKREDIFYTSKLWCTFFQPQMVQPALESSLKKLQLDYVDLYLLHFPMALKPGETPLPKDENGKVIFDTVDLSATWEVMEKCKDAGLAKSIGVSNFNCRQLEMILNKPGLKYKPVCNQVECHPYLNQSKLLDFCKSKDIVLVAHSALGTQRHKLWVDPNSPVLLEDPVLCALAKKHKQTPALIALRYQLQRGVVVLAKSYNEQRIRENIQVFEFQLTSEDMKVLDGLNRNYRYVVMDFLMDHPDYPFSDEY
Aldo-keto reductase family 1 member C2, sequence (P52895 whole entry): as the sequence (Q04828 whole entry) above, with T38V, R47H, L54V, C87S, V151M, R170H, Q172L counted along it

For orientation: inhibition means the change of the read-out against control, counted positive when it falls. For `O=C(O)/C=C/c1ccc(O)c(O)c1`, the inhibition in [1] amounted to 36%.
As for `O=C(O)/C=C/c1ccc(O)cc1`, the inhibition in experiment [1] was 22%.
As for `O=C(O)c1cc(-c2ccccc2)cc(Br)c1O`, the inhibition result in [2] was “Active”.
The Ki is the equilibrium dissociation constant of an inhibitor or competing ligand from its target. Broadly, the IC50 is the concentration needed to halve the response being measured. For the compound `CC(C)=CCc1cc(/C=C/C(=O)O)cc(CC=C(C)C)c1O` [ARTEPILLIN], the Ki in [3] and in experiment [4] was 680 nM each time. Further, the IC50 in [5] came to 1000 nM.
On to `CC(C)=CCc1cc(/C=C/C(=O)O)ccc1OC(=O)CCc1ccccc1` [BACCHARIN], for which the inhibition of growth at 50 µM in the experiment on PC-3 [6] was found to be 35%; in the experiment with PC-3 [7], 43%.
Turning to `O=C(/C=C/c1ccc(O)c(O)c1)OCCc1ccccc1` [CAFFEIC ACID PHENETHYL ESTER], the IC50 is 2300 nM in experiment [8], 6000 nM in [9], 13000 nM in experiment [10] and 1700 nM in experiment [5].
On to `COc1ccc2c(c1)c(CC(=O)O)c(C)n2C(=O)c1ccc(Cl)cc1` [INDOMETHACIN], for which the half-maximal inhibitory concentration (IC50) turned out to be 54000 nM in [8], 75000 nM in [9] and 130000 nM in experiment [10].
The compound `Cc1c(Cl)cccc1Nc1ccccc1C(=O)O` [TOLFENAMIC ACID] gave a Ki in experiment [11] of 8 nM.
